Data on 3 compounds can be found in article PMC2756064 (Journal of medicinal chemistry, 2009).

Data set [1] addresses T1, Cathepsin E (Homo sapiens, UniProt P14091).
T1 sequence (P14091 54-396): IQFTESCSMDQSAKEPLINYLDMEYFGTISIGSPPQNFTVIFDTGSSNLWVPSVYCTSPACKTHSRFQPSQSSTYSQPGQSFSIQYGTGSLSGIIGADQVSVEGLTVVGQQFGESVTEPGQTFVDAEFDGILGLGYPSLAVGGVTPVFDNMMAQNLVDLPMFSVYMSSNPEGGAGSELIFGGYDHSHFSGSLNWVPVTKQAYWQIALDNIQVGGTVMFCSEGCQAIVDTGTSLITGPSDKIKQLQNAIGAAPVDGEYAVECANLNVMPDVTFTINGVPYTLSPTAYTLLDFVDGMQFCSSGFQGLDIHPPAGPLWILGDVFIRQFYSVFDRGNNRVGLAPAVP
The data set can be described thus: Protease inhibition screen and IC50 assay, cathepsin E. Format: biochemical. Conditions: result in words.

Data set [2] is described as follows: Solubility in DMSO for dilution series. Format: physicochemical.
Data set [3] has as its target T2, ADAM9 (Homo sapiens, UniProt Q13443).
T2 sequence (Q13443 29-819): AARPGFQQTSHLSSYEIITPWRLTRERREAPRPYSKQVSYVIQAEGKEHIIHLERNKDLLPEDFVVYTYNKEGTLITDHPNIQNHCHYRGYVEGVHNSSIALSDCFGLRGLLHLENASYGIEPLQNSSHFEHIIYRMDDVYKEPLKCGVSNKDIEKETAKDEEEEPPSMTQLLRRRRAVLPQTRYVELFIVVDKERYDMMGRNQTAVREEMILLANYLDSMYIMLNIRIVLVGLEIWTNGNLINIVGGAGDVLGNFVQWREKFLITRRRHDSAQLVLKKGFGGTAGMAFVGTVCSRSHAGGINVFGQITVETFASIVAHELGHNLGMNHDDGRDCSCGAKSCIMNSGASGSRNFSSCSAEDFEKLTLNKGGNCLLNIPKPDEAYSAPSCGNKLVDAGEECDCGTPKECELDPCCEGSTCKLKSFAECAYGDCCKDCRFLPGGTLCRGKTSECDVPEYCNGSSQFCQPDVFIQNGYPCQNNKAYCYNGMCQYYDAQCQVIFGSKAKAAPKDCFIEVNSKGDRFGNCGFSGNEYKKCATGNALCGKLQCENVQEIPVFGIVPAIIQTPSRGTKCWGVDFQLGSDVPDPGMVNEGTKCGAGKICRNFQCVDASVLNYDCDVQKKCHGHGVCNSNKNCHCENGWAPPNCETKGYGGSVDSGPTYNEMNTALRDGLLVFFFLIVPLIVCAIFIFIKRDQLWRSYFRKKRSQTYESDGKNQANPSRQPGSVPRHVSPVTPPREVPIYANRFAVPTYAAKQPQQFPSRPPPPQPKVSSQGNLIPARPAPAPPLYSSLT
Briefly: Protease inhibition screen and IC50 assay, ADAM9. In kind it is biochemical. Conditions: 10 μM, panel of 59 proteases.

The target in data set [4] is T3, ADAM10 (Homo sapiens, UniProt O14672).
T3 sequence (O14672 214-748): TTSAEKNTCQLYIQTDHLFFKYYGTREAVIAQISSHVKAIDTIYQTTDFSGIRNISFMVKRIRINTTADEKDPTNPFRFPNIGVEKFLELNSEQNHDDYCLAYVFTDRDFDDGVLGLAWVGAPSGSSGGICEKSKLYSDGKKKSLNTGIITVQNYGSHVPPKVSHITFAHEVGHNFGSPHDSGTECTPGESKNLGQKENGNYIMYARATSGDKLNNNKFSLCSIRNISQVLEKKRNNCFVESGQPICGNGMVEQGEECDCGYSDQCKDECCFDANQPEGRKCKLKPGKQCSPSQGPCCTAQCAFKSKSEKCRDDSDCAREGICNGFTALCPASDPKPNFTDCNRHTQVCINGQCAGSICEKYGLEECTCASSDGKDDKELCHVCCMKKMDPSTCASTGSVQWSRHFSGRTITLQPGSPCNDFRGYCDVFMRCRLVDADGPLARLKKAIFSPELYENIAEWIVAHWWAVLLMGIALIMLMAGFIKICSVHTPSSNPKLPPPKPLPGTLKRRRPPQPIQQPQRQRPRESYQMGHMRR
Briefly: Protease inhibition screen and IC50 assay, ADAM10. Format: biochemical. To be noted: 10 μM, panel of 59 proteases.

The target of data set [5] is TACE (Homo sapiens, UniProt P78536). Briefly: Protease inhibition screen and IC50 assay, TACE. In kind it is biochemical. To be noted: 10 μM, panel of 59 proteases.
Sequence of TACE (P78536 215-824): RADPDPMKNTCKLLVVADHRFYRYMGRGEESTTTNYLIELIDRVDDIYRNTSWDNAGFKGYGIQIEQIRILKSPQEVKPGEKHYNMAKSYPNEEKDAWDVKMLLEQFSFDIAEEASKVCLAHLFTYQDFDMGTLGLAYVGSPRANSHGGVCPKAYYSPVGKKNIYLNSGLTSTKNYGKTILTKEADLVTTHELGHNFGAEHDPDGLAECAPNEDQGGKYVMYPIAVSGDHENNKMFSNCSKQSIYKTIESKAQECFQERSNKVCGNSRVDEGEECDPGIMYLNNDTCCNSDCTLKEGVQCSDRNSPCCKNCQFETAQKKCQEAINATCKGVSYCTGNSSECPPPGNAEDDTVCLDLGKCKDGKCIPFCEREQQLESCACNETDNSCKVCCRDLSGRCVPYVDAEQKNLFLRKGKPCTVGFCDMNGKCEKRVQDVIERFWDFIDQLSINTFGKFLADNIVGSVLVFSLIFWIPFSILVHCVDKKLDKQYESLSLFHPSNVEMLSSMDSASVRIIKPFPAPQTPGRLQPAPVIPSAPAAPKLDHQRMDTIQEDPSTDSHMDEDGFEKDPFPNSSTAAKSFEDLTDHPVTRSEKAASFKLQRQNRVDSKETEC
Data set [6] deals with MCF7 cell lysate (cellular cathepsins D and E). The data set can be described thus: Inhibition of cellular cathepsins in MCF7 cell lysate. In kind it is biochemical.
In data set [7] the test system is human peripheral blood mononuclear cells (CD3+ T cells). The data set can be described thus: T cell proliferation in PBMCs in response to exogenous antigen. In kind it is cell-based. In a few lines: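 Human PBMCs were isolated from buffy coats by Ficoll-Hypaque density gradient centrifugation, washed in PBS, and checked for viability by trypan blue. They were cultured in RPMI 1640 with 2 mM L-glutamine, penicillin/streptomycin and 10% FBS, with test compound at various concentrations. Cells were antibody-stained for 30 min at 4 °C, then permeabilised for intracellular staining and fixed in 2% paraformaldehyde. Lymphocytes were gated by forward/side scatter, with 50,000 cells per sample and isotype controls.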

Data set [8] has as its system monocyte derived dendritic cells and CD4+ T cells (autologous). Briefly: Autologous mixed lymphocyte reaction. In kind it is cell-based, human. To be noted: autologous MLR.
For data set [9], the system named is monocyte derived dendritic cells and CD4+ T cells (allogeneic). Briefly: Allogeneic mixed lymphocyte reaction. Conditions: allogeneic MLR. In kind it is cell-based, human.

Molecules are shown by their SMILES. Square brackets hold non-standard residues; d marks the D form. Peptide text beside a SMILES is read from it. * marks the point of attachment. Hmp(2R,3S) = CC[C@H](C)[C@@H](O)C(=O)O; Sta = CC(C)C[C@H](N)[C@@H](O)CC(=O)O; NMe2Val = CC(C)[C@@H](C(=O)*)N(C)C; dNMeF = CN[C@H](Cc1ccccc1)C(=O)O; NMeQ = CN[C@@H](CCC(N)=O)C(=O)O; dHiv = CC(C)[C@@H](O)C(=O)O; Hiv = CC(C)[C@H](O)C(=O)O; Isovaleryl = CC(C)CC(=O)*

In the case of `CC(C)CC(=O)N[C@H](C(=O)N[C@H](C(=O)N[C@@H](CC(C)C)[C@@H](O)CC(=O)N[C@@H](C)C(=O)N[C@@H](CC(C)C)[C@@H](O)CC(=O)O)C(C)C)C(C)C` [Pepstatin A, pepstatin A] (Isovaleryl-VV[Sta]A[Sta]-OH), in data set [1], the “discrimination between cathepsins D and E” value is “did not discriminate”.
On to `CC[C@H](C)[C@H](NC(=O)C[C@H](O)[C@H](CC(C)C)NC(=O)[C@H](CCC(N)=O)N(C)C(=O)[C@H](CC(C)C)NC(=O)[C@H](O)[C@@H](C)CC)C(=O)NCC(=O)N(C)[C@H](Cc1ccccc1)C(=O)N1CCC[C@H]1C(=O)OC` [Compound 3, grassystatin C] ({Hmp(2R,3S)}-L[NMeQ][Sta]IG[dNMeF]P-OMe), for which, in data set [2], the “solubility in DMSO” value is listed as “insoluble in DMSO”.
For the compound `COC(=O)[C@@H]1CCCN1C(=O)[C@@H](Cc1ccccc1)N(C)C(=O)[C@H](C)NC(=O)[C@@H](NC(=O)C[C@H](O)[C@H](CC(C)C)NC(=O)[C@H](CC(N)=O)NC(=O)[C@H](CC(C)C)NC(=O)[C@H](OC(=O)[C@@H](OC(=O)[C@H](C(C)C)N(C)C)C(C)C)C(C)C)[C@@H](C)O` [Compound 1, grassystatin A] (NMe2Val-[Hiv][dHiv]LN[Sta]TA[dNMeF]P-OMe), in data set [3], the “inhibitory activity in protease screen” value was “compromised activities”. Also, the “inhibitory activity in protease screen” value in data set [4] is “compromised activities”. In addition, the “inhibitory activity in protease screen” value in [5] is listed as “compromised activities”. Further, in data set [6] (MCF7 lysate), the “decrease in potency compared to purified cathepsin E” value was determined as 564 fold and the “difference in IC50 compared to pepstatin A” value was 100 fold. Further, the IC50 in [6] (read-out: apparent IC50, MCF7 lysate treated directly) is ~500 nM. Moreover, in data set [7] (10 μM, CD3+ lymphocytes), the “T cell proliferation in response to exogenous antigen (TTc)” value is reported as “significantly reduce”. The T cell viability entry in data set [7] (same experiment, data not shown) was “unaffected”. For the same compound, in data set [8], the “interferon-γ (IFN-γ) in response to antigen presentation” value was “inhibit upregulation” and the “interleukin-17 (IL-17) in response to antigen presentation” value was “inhibit upregulation”. In data set [8] (TTc + PMA, 5 days), the T cell proliferation entry was “reduce T cell proliferation in a dose dependent manner”. Besides, in [9], the IFN-γ production result is recorded as “significant downregulation” and the IL-17 production entry was “significant downregulation”.

One may read the IC50 as the concentration at which inhibition is half-maximal.
